A selection: hits, their analogues and other compounds. The true share with any hit is near 1.5%.
V1aR counter: counter-screen for oxytocin receptor agonists: human V1a receptor agonists. P37288. CHO-V1R cells, Fluo-8 calcium fluorescence, agonist mode; 0% DMSO, 100% 3 nM vasopressin. activation, % at 3 µM. actives 0.25% (n = 320,000). AID 2797;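 active = activation above the mean activation of all tested compounds plus 3 SD, per screening run, cut at about 20% in these data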;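 also: signal is peak over basal fluorescence ratio across a 100 second FLIPR read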
Target sequence (P37288 whole entry, looked up): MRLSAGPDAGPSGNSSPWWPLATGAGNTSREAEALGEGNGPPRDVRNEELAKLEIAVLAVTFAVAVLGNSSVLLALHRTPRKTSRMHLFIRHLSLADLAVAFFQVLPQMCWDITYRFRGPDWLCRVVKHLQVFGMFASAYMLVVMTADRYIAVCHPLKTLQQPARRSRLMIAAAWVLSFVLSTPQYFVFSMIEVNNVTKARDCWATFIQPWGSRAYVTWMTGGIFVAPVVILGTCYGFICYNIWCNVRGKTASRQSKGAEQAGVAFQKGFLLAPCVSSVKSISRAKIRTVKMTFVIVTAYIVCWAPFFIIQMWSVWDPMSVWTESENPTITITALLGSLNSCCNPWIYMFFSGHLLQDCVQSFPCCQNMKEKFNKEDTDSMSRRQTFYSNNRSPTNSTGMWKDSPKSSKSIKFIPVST
M4 antag: antagonists of human muscarinic M4 receptor (CHRM4) | P08173 | CHO-hM4 cells, ACh EC80, Fluo-8 calcium fluorescence | inhibition, % at 3 µM | actives 0.73% (n = 360,000) | AID 624125;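 active = inhibition above its plate's cutoff, the mean inhibition of sample wells plus 3 SD, cut at about 27% in these data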;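 also: 0% = acetylcholine EC80 with DMSO and 100% = DMSO without agonist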
OXTR potentiator: potentiators of human oxytocin receptor | activation, % at 3 µM | AID 2445 | actives 0.061% (n = 320,000) | CHO-OTR cells, Fluo-8 calcium fluorescence, potentiator mode; 0% = oxytocin EC15, 100% = EC100;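 active = activation above that plate's cutoff, the mean activation of tested compounds plus 3 SD, cut at about 6.6% in these data, passing the limit was not always enough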;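 also: 100% uses oxytocin at 75 nM as the full agonist control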
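Dosing: Single dose, 3.0 µM nominal final compound concentration | Material: Human OTR in CHO cells | Technique: Kinetic Fluo-8 calcium fluorescence | Benchmarks: EC15 oxytocin alone as 0%, 75 nM oxytocin as 100% | Probe or stimulus: Oxytocin at about EC15, sub-maximal agonist stimulus | Incubation: Compound 6 min at room temperature before oxytocin, 100 s read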
CHRM4 PAM: CHRM4 positive allosteric modulation; actives 0.4% (n = 360,000); P08173; activation, % at 3 µM; CHO-K1 hM4/Gqi5, Fluo-8 calcium fluorescence, ACh EC20; 0% = ACh EC20, 100% = maximal ACh;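 active = activation above its plate's cutoff, the mean activation of sample wells plus 3 SD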
OXTR ag: agonists of human oxytocin receptor | P30559 | CHO-OTR cells, Fluo-8 calcium fluorescence; normalized: DMSO 0%, oxytocin 100% | activation, % at 3 µM | actives 0.32% (n = 320,000) | AID 2435;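 active = activation above the mean of all tested compounds plus 3 SD, cutoff set per screening run, cut at about 20% in these data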;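 also: peak over basal fluorescence ratio from a 100 s FLIPR kinetic read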
CHRM4 agonist: CHRM4 agonism in calcium assay; P08173; CHO-K1 hM4/Gqi5, Fluo-8 calcium fluorescence; vehicle 0%, full acetylcholine response 100%; activation, % at 3 µM; actives 0.14% (n = 360,000);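 active = activation above the run mean over all test wells plus 3 SD, cut at about 32% in these data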;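 also: peak over basal fluorescence ratio per well then scaled between controls; 0% = DMSO wells and 100% = acetylcholine at EC100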
OXTR agonist cf: human OXTR agonism, confirmation; shares compounds with OXTR ag; CHO-OTR cells, Fluo-8 calcium fluorescence, agonist; activation, % at 3 µM; actives 20% (n = 390);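 active = mean activation above about 20% derived from the earlier single-dose screen, limit read from the data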;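 also: peak over minimum fluorescence ratio per well during a 100 second FLIPR read; 0% = DMSO alone and 100% = oxytocin high control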
V1R ag counter 3x: counter-screen for oxytocin receptor agonists: V1a receptor agonists. activation, % at 3 µM. shares compounds with OXTR ag. actives 10% (n = 390). CHO-V1R cells, Fluo-8 calcium fluorescence, agonist;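 active = mean activation over triplicate exceeds the hit threshold set in the earlier primary screen, cut at about 20% in these data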;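 also: peak over basal fluorescence ratio within a 100 second read; 0% = DMSO alone and 100% = 3 nM vasopressin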
An asterisk follows results filed as active; · = not tested or not shown.

SMILES | V1aR counter | M4 antag | OXTR potentiator | CHRM4 PAM | OXTR ag | CHRM4 agonist | OXTR agonist cf | V1R ag counter 3x
N#CC1=C(N)Oc2n[nH]c(-c3ccccc3)c2C12C(=O)Nc1ccccc12 (stereo unspecified) | 1 | -2 | -20 | -2 | 23* | 0 | 0 | 0
Cc1cc(C)c2nc(N(CCCN(C)C)C(=O)c3ccc4c(c3)OCCO4)sc2c1 | 4 | 19 | -17 | 29* | 20* | 15 | 6 | 4
Cn1c(=O)c(C(=O)NNC(=O)c2cccc(Cl)c2)c(O)c2ccccc21 | 0 | 7 | -1 | -10 | 1 | 1 | · | ·
O=C(NC1CCC(O)CC1)c1ccc(NS(=O)(=O)c2cccc([N+](=O)[O-])c2)cc1 (stereo unspecified) | 0 | -7 | -7 | 2 | -1 | 1 | · | ·
CN(C)Cc1ccc(F)cc1Sc1ccc(Cl)cc1Cl | -1 | 4 | -4 | -28 | -2 | -3 | · | ·
CN(C)S(=O)(=O)N1CCC(Oc2ccc(C(=O)N3CCCCCCC3)cc2)CC1 | 9 | -17 | -11 | 11 | 7 | 6 | · | ·
O=C1c2cccc3cccc(c23)C(=O)N1c1ccc(O)cc1 | -1 | -1 | 2 | -3 | 0 | 0 | · | ·
CS(=O)(=O)N1CCCC(c2nc(-c3ccc(S(=O)(=O)NCc4ccccc4)cc3)no2)C1 (stereo unspecified) | 13 | 33* | -9 | -28 | 20* | 26 | 12 | 11
N#CC1=C(N)Oc2cc(O)c(Cl)cc2C1c1cccnc1 (stereo unspecified) | · | 2 | · | -6 | · | 8 | · | ·
CCCCCCCCNC(C)C(O)c1ccc(SC(C)C)cc1 (stereo unspecified) | 4 | 1 | -8 | -15 | 23* | 16 | 2 | 6
CC(C)c1nc2c(c(=O)c3ccccc3n2C)c(=O)n1CCc1ccccc1 | 18 | 0 | -14 | -8 | 28* | 6 | 15 | 13
COc1ccccc1CNCC(O)Cn1c2ccccc2c2ccccc21 (stereo unspecified) | 9 | 19 | -14 | -10 | 22* | 29 | 11 | 7
Cc1cccc(OCCC(=O)OCC(=O)N2c3ccccc3NC(=O)C2(C)C)c1 | · | -15 | · | -9 | · | 22 | · | ·
COc1ccc(NC(=O)NCc2cccnc2)cc1OC | 0 | 0 | 8 | 2 | 0 | 0 | · | ·
O=C(Nc1ccc(OC(F)(F)F)cc1)c1cccc(-n2cnnn2)c1 | · | -3 | · | 5 | · | 11 | · | ·
COc1ccc(CC(N)c2csc(Nc3cccc(OC)n3)n2)cc1 (stereo unspecified) | · | 0 | · | 4 | · | 18 | · | ·
CN(C)CCCN(C(=O)CCc1ccccc1)c1nc2ccc(Cl)cc2s1 | 14 | 24 | -12 | -6 | 24* | 22 | 6 | 2
CC(Oc1ccc(Cl)cc1)C(=O)NNC(=S)NC(=O)c1ccco1 (stereo unspecified) | 11 | 13 | -13 | -10 | 26* | 63* | 38* | 42*
CNC(=O)c1[nH]cnc1C(=O)Nc1cccc(OC)c1 | 1 | -7 | -18 | -1 | 32* | 5 | -1 | 0
CC(C)NCC(O)Cn1c2c(c3ccccc31)CCc1c-2cnn1-c1ccccc1 (stereo unspecified) | 19 | -2 | -23 | 15 | 22* | 9 | 12 | 6
Cc1ccc(C(C)NC(=O)/C(C#N)=C\c2c(C)[nH]c3ccccc23)cc1 (stereo unspecified) | 18 | 7 | -10 | 5 | 27* | 21 | 14 | 9
Nc1nc(N)c2cc(Sc3ccc4ccccc4c3)ccc2n1 | 13 | 18 | -11 | -1 | 27* | 11 | 1 | 1
Cc1ccc2nc(SCC(=O)Nc3ccc(F)cc3F)[nH]c2c1 | -1 | -4 | -13 | -1 | -2 | 1 | · | ·
